From PubChem
This is a sample that favours compounds with a hit; in the whole collection about 2.2% have one here.
HNF4A DNA FP = change in binding of human HNF4 alpha to DNA | P41235 | HNF4a-FITC DNA binding, fluorescence polarization, 1 h | activity change, % at 10 µM | 360,000 tested, 0.3% active | AID 1224865; in the data active means activity change above about 30%, passing the limit was not always enough
CSN deneddyl inh = inhibitors of human CSN-mediated cullin deneddylation; Q92905; Purified CSN, SCF-Nedd8-OG deneddylation, fluorescence polarization; inhibition, % at 12.5 µM; 360,000 tested, 0.38% active;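 active means pattern-corrected inhibition above about 35%, with an unprinted fluorescence ratio check between 0.5 and 1.5, limit read from the data, passing the limit was not always enough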;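 further: 0% = enzyme with substrate and 100% = substrate without enzyme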
Target sequence (Q92905 whole entry, looked up, one chain of several): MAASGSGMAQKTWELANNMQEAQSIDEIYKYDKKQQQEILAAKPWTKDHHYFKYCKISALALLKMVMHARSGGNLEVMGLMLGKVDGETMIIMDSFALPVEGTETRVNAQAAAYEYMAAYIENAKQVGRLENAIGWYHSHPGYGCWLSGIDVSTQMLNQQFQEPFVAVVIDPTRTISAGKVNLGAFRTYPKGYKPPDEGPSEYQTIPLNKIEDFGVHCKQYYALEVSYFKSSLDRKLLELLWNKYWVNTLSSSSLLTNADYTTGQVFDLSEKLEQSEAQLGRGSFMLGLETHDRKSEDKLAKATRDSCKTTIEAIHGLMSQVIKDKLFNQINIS
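Assay system: purified human Csn5 enzyme expressed in HEK293T cells; measure: % inhibition; also added: SCFSkp2-Nedd8OG substrate at 10 nM final; technique: fluorescence polarization; times: reaction 90 min, room temperature; medium: Tris buffer pH 7.5, NaCl, DTT, Tween-20, trehalose, ovalbumin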
Granule exo inh = blocks lytic granule exocytosis | TALL-104 LAMP-1 surface exposure, flow cytometry; cells stimulated with thapsigargin and PMA | inhibition, % at 10 µM | 360,000 tested, 0.66% active;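 active means inhibition above about 55%, limit read from the data; inconclusive means no clear call, values can overlap the other calls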
Myeloid diff MLP = compounds promoting myeloid differentiation; 360,000 tested, 1% active; calls only at 10 µM; ER-HoxA9 myeloid progenitors, lysozyme-GFP differentiation, flow cytometry; AID 624256;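 active means normalized GFP-positive differentiation at or above the plate's own cutoff, the solvent-only control mean plus 3 SD; inconclusive means no clear call, values can overlap the other calls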;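 further: cells exposed to compound for four days before flow analysis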
Granule exo CP1 = lytic granule exocytosis inhibition; 1,500 tested, 11% active; inhibition, % at 10 µM; shares compounds with Granule exo inh; TALL-104 cells, LAMP-1 externalization, flow cytometry; stimulated with PMA plus thapsigargin; in the data active means inhibition above about 60%;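 further: 0% = stimulated vehicle wells and 100% = unstimulated wells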
Starred values were filed as active, the others as inactive; i = inactive; u = inconclusive; x = no result given.

SMILES	HNF4A DNA FP	CSN deneddyl inh	Granule exo inh	Myeloid diff MLP	Granule exo CP1
COc1cc2c(cc1OC)[C@@H]1Cc3cc4c(cc3[C@H](C2)N1C)OCO4	-7.0	-8.4	79.0*	i	-13.7
O=C(O)Cn1c(=O)n(Cc2ccccc2)c2ccccc21	1.6	-0.4	57.7*	i	-4.0
CCc1cc2cc(C)ccc2nc1SCC(=O)NC1CCCC1	7.3	0.7	91.5*	u	-3.7
O=[N+]([O-])c1cccc(-c2cc(-c3cc(Br)ccc3O)[nH]n2)c1	-0.3	-1.8	99.5*	x	99.5*
O=C(C[C@@H]1C/C=C/CC[C@H](Cc2ccc(F)cc2)C(=O)OCCNC1=O)N[C@H](CO)Cc1ccccc1	3.6	0.5	6.3	i	x
c1ccc(OCCOCCN2CCN(C(c3ccccc3)c3ccccc3)CC2)cc1	2.3	-2.3	59.0*	i	7.6
Cc1ccc(-c2cc(C(=O)N3CCCCC3)c3ccccc3n2)cc1C	24.4	-5.7	-0.4	i	x
CC1=C(C(=O)N2CCCCCC2)CC(CC(=O)NCCCCc2ccccc2)C(=O)N1CCC1=CCCCC1 (centres undefined)	0.2	-0.9	85.6*	i	0.2
CC(=O)OCCCNc1cc(Sc2ccc(C)cc2)c2nonc2c1[N+](=O)[O-]	1.4	9.3	1.6	u	x
O=C(CS(=O)(=O)c1ccccc1)Nc1nc(-c2ccc(F)cc2)cs1	0.8	3.9	7.5	i	x
CC(=O)N1CCN(S(=O)(=O)c2cccc(C(=O)Nc3ccccc3N3CCCCC3)c2)CC1	0.2	-1.4	3.2	i	x
CCCOc1ccc(F)cc1-c1cc(C(=O)Nc2ccc(C)c(NS(C)(=O)=O)c2)[nH]n1	0.3	0.9	-5.2	i	x
CCOc1ccc2[nH]c(C)c(CN3CCN(CC)CC3)c(=O)c2c1	5.0	-0.4	-4.1	i	x
CN(C(=O)c1ccc(OC2CCN(S(=O)(=O)N(C)C)CC2)cc1)C1CCCCC1	3.1	1.1	64.0*	i	-1.2
CCOC(=O)C1=C(C)N=c2s/c(=C/c3ccc(OCC(=O)O)cc3)c(=O)n2C1c1cc(OC)c(OC)c(OC)c1 (centres undefined)	0.7	3.9	16.2	i	x
CCc1nc2ccc(C(=O)Nc3cc(-c4ccccc4)ccc3OC)cn2c1N(CC)Cc1cccc(Br)c1	1.1	2.0	13.9	i	x
O=C(CCN1C(=O)c2ccccc2C1=O)Nc1ccccc1C(F)(F)F	-2.4	-1.6	-0.7	i	x
Fc1cccc(CNc2ncnc3ccc(-c4ccc5c(c4)OCO5)cc23)c1	2.1	6.7	65.0*	i	-12.4
CC(N)c1csc(NC(=O)c2cc(C(C)(C)C)nn2Cc2ccccc2)n1 (centres undefined)	3.0	1.6	-12.3	i	x
CN(C)CCCNc1ncnc2oc(-c3ccccc3)c(-c3ccccc3)c12	0.0	-0.3	58.9*	i	4.3
Cc1cc(NC(=O)CCCS(=O)(=O)c2nc(-c3cccs3)cc(C(F)(F)F)n2)no1	-2.4	3.8	60.8*	x	17.5
O=C(CC12CC3CC(CC(C3)C1)C2)NCO	4.6	3.6	-2.2	i	x
COc1ccc2[nH]c3c(c2c1)CCN1C(=O)C(CC(=O)NCc2ccc(OC)c(OC)c2)C[C@H](C(=O)N2CCCCC2)[C@@]31CCc1ccccc1 (some centres undefined)	2.4	0.9	-16.2	i	x
c1ccc(Oc2nc(-c3cccnc3)nc3ccccc23)cc1	1.8	-5.6	82.6*	i	-3.3
COc1ccc(CN2CCCC(CO)(Cc3ccc(F)cc3)C2)c(OC)c1OC (centres undefined)	-0.5	-1.7	60.8*	i	-14.8
SMILES	HNF4A DNA FP	CSN deneddyl inh	Granule exo inh	Myeloid diff MLP	Granule exo CP1
CN(C)S(=O)(=O)c1ccc(NC(=O)CN2CCN(c3ccccn3)CC2)cc1	-0.3	-6.1	-0.1	i	x
COc1cc(SC)ccc1C(=O)NCCc1c[nH]c2ccccc12	1.9	-2.6	62.5*	i	-3.8
Cc1cc(C)cc(Nc2nc3ccccc3c(=O)[nH]2)c1	-0.8	-6.1	-1.7	i	x
O=C(CSc1nc(C2CC2)nc2ccccc12)Nc1ccccc1	3.2	0.6	77.5*	x	-4.1
COc1ccc(Br)cc1CN(C)C(=O)CNC(=O)c1ccc2ccccc2c1	2.9	2.7	57.5*	i	-5.0
S=C(NCCCN1CCOCC1)N1CCN(c2nc(-c3ccccc3)cs2)CC1	2.0	-3.6	7.7	i	x
O=C(COC(=O)Cc1c[nH]c2ccccc12)NC1CCCCC1	-2.4	-0.8	76.7*	i	-3.1
COC(=O)c1ccc(N2CCN(C)CC2)c(NC(=O)c2sc3ccccc3c2Cl)c1	3.9	-2.5	77.6*	i	91.1*
C[C@H](CO)N1C[C@H](C)[C@@H](CN(C)S(=O)(=O)c2ccc(F)cc2)Oc2c(NC(=O)c3ccncc3)cccc2C1=O	3.5	0.1	92.2*	i	-15.9
CCOC(=O)C1(Cc2ccccc2)CCCCCC1=O (centres undefined)	2.5	1.8	1.4	i	x
